SENP1 FRET inh: human SENP1 catalytic domain inhibitors, primary screen, biochemical, FRET, uHTS; Sentrin-specific protease 1 (Homo sapiens), Q9P0U3; recombinant SENP1 catalytic domain, CyPet-SUMO1-YPet FRET cleavage; inhibition, % at 10 µM; hit rate 0.21% among 360,000; AID 624204, 2012;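 active means inhibition at least 30% at 10 µM, raw YFP signal under a set limit, fluorescence ratio 0.5 to 1.5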;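 further: 0% = enzyme with DMSO and 100% = no enzyme wells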
Target sequence (Q9P0U3 419-644 limits assumed): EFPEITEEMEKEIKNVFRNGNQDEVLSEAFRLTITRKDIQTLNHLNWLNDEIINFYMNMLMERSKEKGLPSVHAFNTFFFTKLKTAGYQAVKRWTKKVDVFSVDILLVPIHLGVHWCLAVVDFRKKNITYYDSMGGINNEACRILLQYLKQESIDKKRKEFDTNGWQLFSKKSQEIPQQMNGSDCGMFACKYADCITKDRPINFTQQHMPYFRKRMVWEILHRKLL
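System: Recombinant human SENP1 catalytic domain, His6-tagged | Incubation: Enzyme reaction for 50 min at room temperature, dark | Medium: Tris pH 8 with BME, BSA, NP40 and catalase | Also added: 25 nM SUMO1 FRET substrate | Compound: 10 µM single point, 0.5% DMSO | Measured by: FRET fluorescence in CFP and YFP emission channels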
UCH37 DUB inh: inhibitors of human UCH37 deubiquitinase, primary screen, biochemical, Ub-AMC cleavage, fluorescence | AID 588478, 2011 | inhibition, % (test concentration not listed) | Ubiquitin carboxyl-terminal hydrolase isozyme L5 (Homo sapiens), Q9Y5K5 | hit rate 0.33% among 330,000 | purified proteasome/UCH37;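 active means mean inhibition over replicate wells above about 20%, limit read from the data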;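 further: 0% = compound-free wells with enzyme and 100% = wells lacking proteasome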
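Reagent: Ub-AMC substrate; assay system: Proteasome-associated human UCH37 deubiquitinase; controls: no-proteasome and no-compound wells; read-out: % inhibition of Ub-AMC cleavage fluorescence; timing: 30 min preincubation with enzyme, 25 min cleavage at room temperature; signal: AMC fluorescence from Ub-AMC cleavage, excitation 355 nm, emission 460 nm; buffer or medium: Tris-HCl pH 7.4 plus ovalbumin, ATP-MgCl2, DTT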
GRIN3A LBD mod: binders of NR3A ligand-binding domain, primary screen, biophysical, differential scanning fluorimetry, uHTS | AID 1259313, 2017 | Tm shift relative to glycine control, % at 25 µM | NR3A LBD differential scanning fluorimetry, Tm shift; 0% = protein alone, 100% = glycine-bound protein | hit rate 2.5% among 340,000 | Glutamate receptor ionotropic, NMDA 3A (GRIN3A) ligand-binding domain;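 active means melting temperature shift of at least 10% of the positive control shift, at one fixed dose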
NadD block: inhibitors of S. aureus NadD, primary screen, biochemical, colorimetric, uHTS. Nicotinate-nucleotide adenylyltransferase NadD (Staphylococcus aureus N315). purified NadD enzyme, colorimetric absorbance read-out. inhibition, % at 20 µM. hit rate 0.78% among 360,000. AID 602399, 2012; in the data active means inhibition above about 26%
ATG4B inhibitor: ATG4B protease inhibitors, primary screen, biochemical, fluorescence, uHTS. Cysteine protease ATG4B (Homo sapiens), Q9Y4P1. ATG4B cleavage of LC3-PLA2, NBD-HPC fluorescence, 1 h. inhibition, % at 8.33 µM. hit rate 0.51% among 340,000. AID 504462, 2011; in the data active means inhibition above about 40%
Target sequence (Q9Y4P1 whole entry, looked up): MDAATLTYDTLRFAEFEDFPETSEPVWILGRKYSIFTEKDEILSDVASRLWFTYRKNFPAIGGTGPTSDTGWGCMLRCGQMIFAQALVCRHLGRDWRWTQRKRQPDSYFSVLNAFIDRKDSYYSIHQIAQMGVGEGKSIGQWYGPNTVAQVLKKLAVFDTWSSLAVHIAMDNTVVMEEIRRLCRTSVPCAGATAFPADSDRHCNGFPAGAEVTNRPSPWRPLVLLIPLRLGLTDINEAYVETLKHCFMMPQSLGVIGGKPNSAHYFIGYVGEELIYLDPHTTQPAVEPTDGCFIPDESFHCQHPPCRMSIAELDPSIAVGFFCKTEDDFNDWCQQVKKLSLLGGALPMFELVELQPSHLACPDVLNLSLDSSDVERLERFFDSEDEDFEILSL
Active calls of the source: *; nt = no result shown. This is a sample that favours compounds with a hit; in the whole collection about 3.6% have one here.

SMILES	SENP1 FRET inh	UCH37 DUB inh	GRIN3A LBD mod	NadD block	ATG4B inhibitor
CC(=NNC(=O)C(C)n1nc(C)c([N+](=O)[O-])c1C)c1ccc(OCC(N)=O)cc1 (stereo not given)	nt	4	nt	nt	nt
C=CCOc1ccc(-c2nc3c(c(=O)[nH]c(=O)n3CCC)n2CCCC)cc1	10	-62	-1	4	-4
CCOP(=O)(OCC)C(NC(=O)Nc1ccc(C)c(Cl)c1)c1ccccc1 (stereo not given)	1	-1	24*	-1	-8
CCc1c(C(=O)N/N=C/c2cccs2)nnn1-c1nonc1N	3	nt	22*	-8	-1
O=C(NN=Cc1ccc(Br)cc1)c1ccc(Br)o1	nt	2	nt	nt	nt
Cc1ccc(NC(=S)/N=C(\N)Nc2nc(C)c3cc(C)ccc3n2)c(C)c1	-3	nt	-3	11	-9
CC(C)(C)c1cc[n+](-c2[nH]c(=O)sc2/C=N/NC([S-])=Nc2ccccc2)cc1	46*	nt	-2	9	-7
COc1cc2c(cc1NC(=O)Nc1ccc(C)cc1)oc1ccccc12	2	-37	29*	6	12
O=C(N/N=C/c1ccc[nH]1)c1c[nH]c2ccccc12	-7	nt	32*	-5	3
O=[N+]([O-])c1cccc(-c2nc(NCc3ccccc3)c3ccccc3n2)c1	0	4	339*	11	-2
CCCNC(=O)C1CCN(S(=O)(=O)c2ccc3[nH]c(=O)ccc3c2)CC1	-4	5	17*	-1	-2
CC(C)c1ccc2[nH]c3c(c2c1)CCCC3=NNC(=O)c1ccncc1	nt	5	nt	nt	nt
CCOc1ccc(S(=O)(=O)Nc2nc3ccccc3nc2Nc2ccc(N3CCOCC3)cc2)cc1	-23	6	15*	28	-2
O=C(Nc1ccc2ccccc2c1)c1ccc(Br)o1	-3	1	10	-6	1
O=C(O)c1ccc(Nc2nc(-c3ccccc3)nc3ccccc23)cc1	0	-43	4	0	-6
COc1ccc(OCC(=O)Nc2cc3oc4ccccc4c3cc2OC)cc1	0	-22	-11	-7	-4
COc1ccc(C/C(N)=N/OC(=O)COc2ccccc2C)cc1	1	3	11*	-1	1
COc1ccc(C)c2sc(N(CCN(C)C)C(=O)c3ccc4ccccc4c3)nc12	2	6	-1	8	-6
COc1ccc(NC(=O)Cn2nnc(-c3ccccc3NC(=O)c3cccs3)n2)cc1	1	-2	10*	-2	10
C[C@H](CO)N1C[C@H](C)[C@@H](CN(C)S(=O)(=O)c2cccs2)Oc2ccc(NC(=O)Nc3ccc(C(F)(F)F)cc3)cc2C1=O	1	-3	23*	16	-21
Cc1ccc(-c2csc(NC(=S)NC(=O)c3ccco3)n2)cc1	-2	5	20*	3	4
CC(=O)C(C[N+]1(C)CCCCC1)=NO	nt	3	nt	nt	nt
CCn1ncc(C=NNC(=O)COc2cc(C)cc(C)c2)c1C	nt	0	nt	nt	nt
Cc1cccc(NC(=O)Nc2ccc(S(N)(=O)=O)cc2)c1	1	4	5	3	-11
COc1ccc(NC(=O)CN(C)C(=O)c2cc(-c3ccc(Cl)cc3)nc3ccccc23)cc1	0	1	14*	3	-4
SMILES	SENP1 FRET inh	UCH37 DUB inh	GRIN3A LBD mod	NadD block	ATG4B inhibitor
O=C(NNC1CC(=O)N(c2ccc(Cl)cc2)C1=O)c1ccccn1 (stereo not given)	3	26*	-1	2	-11
NS(=O)(=O)c1ccc(N/N=C/c2ccccc2Br)cc1	1	nt	14*	-7	-19
O=C(Nc1ccc2sccc2c1)c1ccc(Cl)s1	0	-31	23*	-4	4
CCCCOC(=O)Nc1ccc(S(=O)(=O)Nc2ccc([N+](=O)[O-])cc2)cc1	-13	3	17*	0	9
COC(=O)c1ccc(NC(=O)Nc2ccc(OC)c(OC)c2)cc1	1	1	21*	0	-4
CC(=O)Nc1ccc(C(=O)NN=Cc2ccc(F)cc2)cc1	nt	1	nt	nt	nt
O=[N+]([O-])c1ccc(Cl)c(C=NN2CCN(Cc3ccccc3Cl)CC2)c1	nt	3	nt	nt	nt
Cc1cc(C)cc(NC(=S)Nc2ccc3cn[nH]c3c2)c1	-7	1	15*	0	-5
CCOc1ccccc1-c1nc2c(s1)CCc1onc(-c3ccc(OC)cc3)c1-2	1	1	17*	-3	0
O=C(COC(=O)c1ccco1)Nc1ccc([N+](=O)[O-])cc1Cl	2	4	-2	-5	-1
c1coc(-c2nc(-c3ccco3)c(-c3ccco3)nc2-c2ccco2)c1	-22	-69	-27	46*	39
CC(/C=N/NC(=O)c1ccc(Br)cc1)=C\c1ccccc1	2	nt	23*	1	0
COC(C(=O)NN=Cc1ccc(OCC(=O)N2CCOCC2)cc1)c1ccccc1 (stereo not given)	nt	3	nt	nt	nt
Cc1ccc2c(c1)c(/C=C/c1cc[n+](C)cc1)c(C)n2C	-19	nt	2	21	-3
COc1ccccc1C(=O)Nc1ccc2oc(-c3ccc(F)cc3)nc2c1	-2	-200	14*	-10	3
Cl/C(C=Nn1cnnc1)=C/c1ccccc1	nt	3	nt	nt	nt
Clc1ccc(-c2cn3c(n2)-c2ccccc2C3)cc1Cl	-1	-5	30*	4	6
C/C(=N/NS(=O)(=O)c1ccc(C)cc1)c1cccc(NC(=O)c2cccc(Cl)c2)c1	2	nt	14*	7	-23
COc1ccccc1OCCCOc1ccc(/C=C2\SC(=O)NC2=O)cc1OC	-25	6	-5	7	-3
COc1cc(C=NNc2ccc([N+](=O)[O-])cn2)cc(OC)c1O	nt	7	nt	nt	nt
Oc1ccc(Cl)cc1-c1cc(-c2cccc(Br)c2)n[nH]1	-3	-2	31*	4	1
C(=Nc1nccs1)c1c[nH]c2ccccc12	nt	7	nt	nt	nt
NS(=O)(=O)c1ccc2c(c1)C1C=CCC1C(C1CC=CCC1)N2 (stereo not given)	-18	6	-3	39*	12
Cc1cccc2c(N=NC(=O)c3ccc(NS(=O)(=O)c4cccs4)cc3)c(O)[nH]c12	2	6	2	61*	-4
O=C(CSc1nc2ccccc2o1)Nc1nc(-c2ccccc2)cs1	-1	3	12*	-3	-7

Bioassay records from PubChem.
